From ChEMBL document CHEMBL3112527, “Quinoline-pyrimidine hybrids: synthesis, antiplasmodial activity, SAR, and mode of action studies” (J Med Chem, 2014)
≈ marks a conversion by molar mass, not a printed value. Calls of active or inactive are those of the source. No cut-off for these calls is given here.

Key:
[1] = system: Human alphaherpesvirus 2; assay: Antiviral activity against HSV-2 G infected in HEL cells assessed as inhibition of virus-induced cytopathicity; assay type: functional, organism-based; details: strain G
How it was run: (§1)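 Confluent monolayers (HEL, Vero, HeLa or CrFK, as applicable) were inoculated with 100 CCID50 of virus, with 1 CCID50 being the dose that infects 50% of cultures. Infection ran in the presence of varying compound concentrations. Inhibition of virus-induced cytopathicity was scored against infected cultures left untreated.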

[2] = system: Human alphaherpesvirus 1; assay: Antiviral activity against HSV-1 KOS infected in HEL cells assessed as inhibition of virus-induced cytopathicity; assay type: functional, organism-based; how it was run: as §1
[3] = Solubility of the compound in octanol at pH 7.4 by HPLC analysis; assay type: physicochemical
[4] = n-octanol-PBS buffer distribution coefficient, log D of the compound at pH 7.4 after 24 hrs by HPLC analysis; assay type: physicochemical
[5] = Aqueous solubility of the compound in PBS buffer at pH 7.4 after 24 hrs by HPLC analysis; assay type: physicochemical; details: pH 7.4, 24 h
[6] = Selectivity index, ratio of CC50 for cat CRFK cells to IC50 for chloroquine-resistant asexual erythrocytic stage of Plasmodium falciparum Dd2; assay type: functional
How it was run: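 Ratio of CRFK CC50 (μM) to Dd2 IC50 […]. CC50 is the 50% cytotoxic concentration in feline kidney CRFK cells, measured as cell viability by colorimetric formazan-based MTS assay. Dd2 IC50 is from the parasite LDH growth-inhibition assay.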

[7] = Cytotoxicity against cat CRFK cells assessed as cell viability by MTS assay; assay type: cell-based, Felis catus
How it was run: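 CRFK cells were exposed to varying sample concentrations. Cell viability was measured with the colorimetric formazan-based MTS assay, and the 50% cytotoxic concentration (CC50) was derived from it.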

[8] = Cytotoxicity against human HeLa cells assessed as alteration of cell morphology by microscopic analysis; assay type: cell-based; details: read-out: MIC
How it was run: (§2)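 Cells (Vero, HEL, MDCK or HeLa) were exposed to a range of sample concentrations. The value reported is the concentration required to cause a microscopically detectable alteration of normal cell morphology.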

[9] = system: Plasmodium falciparum; assay: Antiplasmodial activity against chloroquine-resistant asexual erythrocytic stage of Plasmodium falciparum Dd2 assessed as parasite growth inhibition by lactate dehydrogenase assay; assay type: functional, organism-based
How it was run: (§3)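 Parasite lactate dehydrogenase assay (modified Makler method). Samples held as 20 mg/mL stocks in DMSO, diluted on test day. Full dose-response: starting at 10 μg/mL, 2-fold serial dilution in complete medium over 10 concentrations down to 0.02 μg/mL. Chloroquine, artesunate and MMV390048 served as references. IC50 from nonlinear dose-response curve fitting; mean of three independent experiments.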

[10] = system: Plasmodium falciparum; assay: Antiplasmodial activity against chloroquine-sensitive asexual erythrocytic stage of Plasmodium falciparum D10 assessed as parasite growth inhibition by lactate dehydrogenase assay; assay type: functional, organism-based; how it was run: as §3
[11] = system: Plasmodium falciparum; assay: Potency index, ratio of chloroquine IC50 to compound IC50 for chloroquine-resistant asexual erythrocytic stage of Plasmodium falciparum Dd2; assay type: functional
[12] = system: MDCK; assay: Cytotoxicity against MDCK cells assessed as alteration of cell morphology by microscopic analysis; assay type: cell-based, Canis lupus familiaris; details: dog; how it was run: as §2
[13] = system: Vero; assay: Cytotoxicity against African green monkey Vero cells assessed as alteration of cell morphology by microscopic analysis; assay type: cell-based; details: chlorocebus sabaeus; how it was run: as §2
[14] = system: HEL; assay: Cytotoxicity against HEL cells assessed as alteration of cell morphology by microscopic analysis; assay type: cell-based; details: human; how it was run: as §2
[15] = system: Escherichia coli; assay: Binding affinity to Escherichia coli pUC18 DNA by fluorescence spectrophotometric analysis
How it was run: (§4)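 Steady-state fluorescence titration at ambient temperature, with excitation at 330 nm and emission at 376 nm. […] Binding constant derived from the emission changes.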

[16] = system: DNA; assay: Binding affinity to calf thymus DNA by fluorescence spectrophotometric analysis; assay type: nucleic-acid assay; details: Bos taurus; how it was run: as §4
[17] = system: DNA; assay: Binding affinity to calf thymus DNA at 5:1 DNA to compound ratio by spectrophotometric analysis (reference value: 59.5 degC); assay type: nucleic-acid assay; details: Bos taurus
[18] = system: DNA; assay: Binding affinity to calf thymus DNA assessed as hypochromic shift at 66.6 uM after 5 mins by UV-spectrophotometric analysis; assay type: nucleic-acid assay; details: Bos taurus
[19] = system: Heme; assay: Binding affinity to heme assessed as inhibition of beta-hematin formation at 1.2 equiv after 1 hr by FT-IR spectroscopic analysis
[20] = system: Heme; assay: Binding affinity to mu-oxodimeric heme at pH 5.8
How it was run: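 μ-Oxo dimer heme (10 μM) in 20 mM phosphate buffer, pH 5.8, titrated stepwise with compound (0.3−16 μM). Decrease in absorbance at 362 nm was monitored, and the binding constant was calculated from the titration curve.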

[21] = system: Ferriprotoporphyrin IX; assay: Binding affinity to monomeric Fe(III)PPIX at 5 umol by mass spectra analysis
How it was run: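 Solution-phase mass spectra were recorded after adding monomeric heme (5 μmol) to the compound (5 μmol) in 40% aqueous DMSO. The region between 1008 and 1024 Da was examined for adduct signals.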

[22] = system: Ferriprotoporphyrin IX; assay: Binding affinity to monomeric Fe(III)PPIX by 1H NMR spectra analysis
[23] = system: Ferriprotoporphyrin IX; assay: Binding affinity to monomeric Fe(III)PPIX at pH 7.4
How it was run: (§5)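 UV-vis titration of monomeric Fe(III)PPIX (2.4 μM) with stepwise additions of compound (0−69 μM, in DMSO), in aqueous DMSO. Buffer was 0.02 M HEPES at pH 7.4 or 0.02 M MES at pH 5.6. Decrease of the Soret band at 402 nm was followed. Association constants were calculated from the titration curves. Stoichiometry was taken from Job's plot.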

[24] = system: Ferriprotoporphyrin IX; assay: Binding affinity to monomeric Fe(III)PPIX at pH 5.6; how it was run: as §5
[25] = system: Felid alphaherpesvirus 1; assay: Antiviral activity against Feline herpesvirus infected in cat CRFK cells assessed as inhibition of virus-induced cytopathicity; assay type: functional, organism-based; how it was run: as §1
[26] = system: Feline coronavirus; assay: Antiviral activity against Feline coronavirus infected in cat CRFK cells assessed as inhibition of virus-induced cytopathicity; assay type: functional, organism-based; how it was run: as §1
[27] = system: Human alphaherpesvirus 3; assay: Antiviral activity against Varicella-zoster virus infected in HEL cells assessed as inhibition of virus-induced cytopathicity; assay type: functional, organism-based
[28] = system: Human betaherpesvirus 5; assay: Antiviral activity against Cytomegalovirus Davis infected in HEL cells assessed as inhibition of virus-induced cytopathicity; assay type: functional, organism-based
[29] = system: Human betaherpesvirus 5; assay: Antiviral activity against Cytomegalovirus AD169 infected in HEL cells assessed as inhibition of virus-induced cytopathicity; assay type: functional, organism-based
[30] = system: Respiratory syncytial virus; assay: Antiviral activity against Respiratory syncytial virus infected in human HeLa cells assessed as inhibition of virus-induced cytopathicity; assay type: functional, organism-based; how it was run: as §1
[31] = system: Coxsackievirus B4; assay: Antiviral activity against Coxsackievirus B4 infected in human HeLa cells assessed as inhibition of virus-induced cytopathicity; assay type: functional, organism-based; how it was run: as §1
[32] = system: Influenza A virus H3N2; assay: Antiviral activity against Influenza A virus H3N2 infected in MDCK cells assessed as inhibition of virus-induced cytopathicity; assay type: functional, organism-based
How it was run: (§6)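 Confluent monolayers in 96-well plates were inoculated with 100 CCID50 of virus in the presence of varying concentrations of compound. Read-out was inhibition of virus-induced cytopathicity, compared with untreated infected cultures. Cytotoxicity was judged microscopically or by MTT viability staining.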

[33] = system: Vesicular stomatitis virus; assay: Antiviral activity against Vesicular stomatitis virus infected in human HeLa cells assessed as inhibition of virus-induced cytopathicity; assay type: functional, organism-based; how it was run: as §6
[34] = system: Influenza A virus; assay: Antiviral activity against influenza A virus H1N1 infected in MDCK cells assessed as inhibition of virus-induced cytopathicity; assay type: functional, organism-based; how it was run: as §6
[35] = system: Punta Toro virus; assay: Antiviral activity against Punta Toro virus infected in African green monkey Vero cells assessed as inhibition of virus-induced cytopathicity; assay type: functional, organism-based; how it was run: as §1
[36] = system: Coxsackievirus B4; assay: Antiviral activity against Coxsackievirus B4 infected in African green monkey Vero cells assessed as inhibition of virus-induced cytopathicity; assay type: functional, organism-based; how it was run: as §1
[37] = system: Sindbis virus; assay: Antiviral activity against Sindbis virus infected in African green monkey Vero cells assessed as inhibition of virus-induced cytopathicity; assay type: functional, organism-based
[38] = system: Mammalian orthoreovirus 1; assay: Antiviral activity against Reovirus 1 infected in African green monkey Vero cells assessed as inhibition of virus-induced cytopathicity; assay type: functional, organism-based; how it was run: as §1
[39] = system: Human respirovirus 3; assay: Antiviral activity against parainfluenza virus 3 infected in African green monkey Vero cells assessed as inhibition of virus-induced cytopathicity; assay type: functional, organism-based; how it was run: as §1
[40] = system: Human alphaherpesvirus 1; assay: Antiviral activity against thymidine kinase-negative acyclovir-resistant HSV-1 KOS infected in HEL cells assessed as inhibition of virus-induced cytopathicity; assay type: functional, organism-based; how it was run: as §6
[41] = system: Vesicular stomatitis virus; assay: Antiviral activity against Vesicular stomatitis virus infected in HEL cells assessed as inhibition of virus-induced cytopathicity; assay type: functional, organism-based; how it was run: as §6
[42] = system: Vaccinia virus; assay: Antiviral activity against Vaccinia virus infected in HEL cells assessed as inhibition of virus-induced cytopathicity; assay type: functional, organism-based; details: Orthopoxvirus vaccinia; how it was run: as §6

For `Clc1ccc2c(NCCCNc3nccc(N4CCCCC4)n3)ccnc2c1`, the inhibition [1] was “inactive”, the inhibition [2] was “inactive” and the solubility [3] was 1.74 µM (≈ 0.691 µg/mL). The logD at 24 h [4] was 0.845, the solubility [5] was 0.25 µM (≈ 0.0992 µg/mL) and the “Ratio CC50/IC50” value [6] was 228. For the same molecule, the CC50 [7] was 9800 nM, the MCC [8] was 100 µM and the IC50 [9] was 43 nM. The IC50 [10] was 22.6 nM, the “Ratio IC50” value [11] was 3.2 and the Activity [12] was “Non-toxic”. The Activity [13] was “Non-toxic”, the Activity [14] was “Non-toxic” and the log Ks [15] was 3.99. The log Ks [16] was 3.64, the Tm [17] was 67.8 °C and the Activity [18] was 23%. The inhibition [19] was “Active”, the log Ks [20] was 5.84 and the Activity [21] was “Active”. For the same molecule, the Activity [22] was “Active”, the log Ks [23] was 4.63 and the log Ks [24] was 4.59. The inhibition [25] was “inactive”, the inhibition [26] was “inactive” and the inhibition [27] was “inactive”. The inhibition [28] was “inactive”, the inhibition [29] was “inactive” and the inhibition [30] was “inactive”. For the same molecule, the inhibition [31] was “inactive”, the inhibition [32] was “inactive” and the inhibition [33] was “inactive”. For the same molecule, the inhibition [34] was “inactive”, the inhibition [35] was “inactive” and the inhibition [36] was “inactive”. For the same molecule, the inhibition [37] was “inactive”, the inhibition [38] was “inactive” and the inhibition [39] was “inactive”. For the same molecule, the inhibition [40] was “inactive”, the inhibition [41] was “inactive” and the inhibition [42] was “inactive”.

For `Clc1ccc2c(NCCCNc3nccc(Cl)n3)ccnc2c1`, the inhibition [1] was “inactive”, the inhibition [2] was “inactive” and the solubility [3] was 1.81 µM (≈ 0.63 µg/mL). The logD at 24 h [4] was 0.657, the solubility [5] was 0.4 µM (≈ 0.139 µg/mL) and the “Ratio CC50/IC50” value [6] was >209. The CC50 [7] was > 100000 nM, the MCC [8] was > 100 µM and the IC50 [9] was 478 nM. The IC50 [10] was 244 nM, the inhibition [25] was “inactive” and the inhibition [26] was “inactive”. The inhibition [27] was “inactive”, the inhibition [28] was “inactive” and the inhibition [29] was “inactive”. The inhibition [30] was “inactive”, the inhibition [31] was “inactive” and the inhibition [32] was “inactive”. For the same molecule, the inhibition [33] was “inactive”, the inhibition [34] was “inactive” and the inhibition [35] was “inactive”. The inhibition [36] was “inactive”, the inhibition [37] was “inactive” and the inhibition [38] was “inactive”. For the same molecule, the inhibition [39] was “inactive”, the inhibition [40] was “inactive” and the inhibition [41] was “inactive”. For the same molecule, the inhibition [42] was “inactive”.
